Results as given in ChEMBL document CHEMBL5724801, “EUbOPEN Chemogenomics Library - Multiplex” (2024).
Several values for one entry are separate records, joined by “and”; a condition that tells them apart may be missing. Equal values may be shown once.

System: U2OS
Test: Multiplex assay against U2OS
Type: toxicity, cell-based
Conditions: human
Method in brief: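 On a CQ1 microscope at 37°C and 5% CO2, live cells were imaged after compound addition. They had been stained at seeding with Hoechst33342, BioTracker Green Microtubule Cytoskeleton Dye, MitoTracker Red and Annexin V Alexa Fluor 680. CellPathfinder machine-learning gating assigned cells to Hoechst high-intensity objects or normal cells, normal cells to healthy, pyknosed or fragmented nuclei, and pyknosed cells to mitotic or apoptotic. Tubulin, mitochondrial-mass and membrane-permeability phenotypes are per cents of healthy-nucleus cells.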

[1] = 12 h, 1 µM, compound concentration 1 uM
[2] = 12 h, 10 µM, compound concentration 10 uM
[3] = 24 h, 1 µM, compound concentration 1 uM
[4] = 24 h, 10 µM, compound concentration 10 uM
[5] = 48 h, 1 µM, compound concentration 1 uM
[6] = 48 h, 10 µM, compound concentration 10 uM

COc1c(C)cc(NC(=O)c2nn(Cc3ccc(F)cc3)c3c2CN(C(=O)c2ccc[nH]2)C[C@]3(C)C(N)=O)cc1C
Population Apoptotic (%) [1]: 65% and 83% | Population Fragmented Nuclei (%) [1]: 22% and 21% | Population Healthy Nuclei (%) [1]: 65% and 72% | Population Hoechst High Intensity Objects (%) [1]: 2% | Population Membrane Permeable-Phenotype (%) [1]: 8% | Population Mitochondria Different-Phenotype (%) [1]: 3% and 12% | Population Mitotic Cells (%) [1]: 34% and 16% | Population Normal (%) [1]: 97% | Population Pyknosed Nuclei (%) [1]: 12% and 6% | Population Tubulin-Different-Phenotype (%) [1]: 5% and 9% | Total Cell Count [1]: 247 and 102 | Population Apoptotic (%) [2]: 33% and 60% | Population Fragmented Nuclei (%) [2]: 26% and 11% | Population Healthy Nuclei (%) [2]: 43% and 66% | Population Hoechst High Intensity Objects (%) [2]: 9% and 8% | Population Membrane Permeable-Phenotype (%) [2]: 77% and 54% | Population Mitochondria Different-Phenotype (%) [2]: 90% and 97% | Population Mitotic Cells (%) [2]: 66% and 39% | Population Normal (%) [2]: 90% and 91% | Population Pyknosed Nuclei (%) [2]: 29% and 21% | Population Tubulin-Different-Phenotype (%) [2]: 95% and 100% | Total Cell Count [2]: 223 and 119 | Population Apoptotic (%) [3]: 67% and 61% | Population Fragmented Nuclei (%) [3]: 16% and 17% | Population Healthy Nuclei (%) [3]: 71% and 70% | Population Hoechst High Intensity Objects (%) [3]: 5% and 0% | Population Membrane Permeable-Phenotype (%) [3]: 8% and 7% | Population Mitochondria Different-Phenotype (%) [3]: 6% and 2% | Population Mitotic Cells (%) [3]: 32% and 38% | Population Normal (%) [3]: 94% and 99% | Population Pyknosed Nuclei (%) [3]: 12% and 11% | Population Tubulin-Different-Phenotype (%) [3]: 7% and 6% | Total Cell Count [3]: 265 and 111 | Population Apoptotic (%) [4]: 66% and 65% | Population Fragmented Nuclei (%) [4]: 26% and 13% | Population Healthy Nuclei (%) [4]: 41% and 53% | Population Hoechst High Intensity Objects (%) [4]: 12% and 7% | Population Membrane Permeable-Phenotype (%) [4]: 46% and 49% | Population Mitochondria Different-Phenotype (%) [4]: 92% and 91% | Population Mitotic Cells (%) [4]: 33% and 34% | Population Normal (%) [4]: 87% and 92% | Population Pyknosed Nuclei (%) [4]: 31% and 33% | Population Tubulin-Different-Phenotype (%) [4]: 94% and 91% | Total Cell Count [4]: 216 and 123 | Population Apoptotic (%) [5]: 79% and 84% | Population Fragmented Nuclei (%) [5]: 18% and 15% | Population Healthy Nuclei (%) [5]: 68% and 70% | Population Hoechst High Intensity Objects (%) [5]: 2% and 5% | Population Membrane Permeable-Phenotype (%) [5]: 4% and 9% | Population Mitochondria Different-Phenotype (%) [5]: 3% and 4% | Population Mitotic Cells (%) [5]: 20% and 15% | Population Normal (%) [5]: 97% and 94% | Population Pyknosed Nuclei (%) [5]: 13% | Population Tubulin-Different-Phenotype (%) [5]: 2% and 5% | Total Cell Count [5]: 365 and 152 | Population Apoptotic (%) [6]: 84% and 87% | Population Fragmented Nuclei (%) [6]: 31% and 22% | Population Healthy Nuclei (%) [6]: 24% and 47% | Population Hoechst High Intensity Objects (%) [6]: 17% and 9% | Population Membrane Permeable-Phenotype (%) [6]: 69% and 50% | Population Mitochondria Different-Phenotype (%) [6]: 85% and 81% | Population Mitotic Cells (%) [6]: 15% and 12% | Population Normal (%) [6]: 82% and 90% | Population Pyknosed Nuclei (%) [6]: 44% and 29% | Population Tubulin-Different-Phenotype (%) [6]: 90% and 80% | Total Cell Count [6]: 212 and 150
